Data reported in publication PMC8851646 (ACS Omega, 2022).
In brackets after ≈: the same amount, converted by molar mass. Read-outs that look alike come from different tables or passages of the source.

What was measured:
[1] = test system: P. aeruginosa; settings: against P. aeruginosa; cited from earlier work
[2] = test system: K. pneumoniae wbbM mutant (NB29018) co-cultured with T. pyriformis; experiment: Tp/Kp co-culture assay with cell surface-defective wbbM mutant; format: cell-based, Klebsiella pneumoniae; settings: Tp threshold 4625–18,500 Tp/mL
[3] = test system: K. pneumoniae NB29017; experiment: Qualitative inhibition of mucoid appearance of colonies on solid LB agar; format: cell-based, Klebsiella pneumoniae; settings: 4 fully mucoid, 0 nonmucoid, by eye
Method in brief: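 Test compound dissolved in DMSO (12.8 mg/mL stock) and mixed into melted LB agar at 0–16 μg/mL final, then set in six-well plates. Mucoid wild-type NB29017 streaked for single colonies in each well. Plates incubated 18 h at 37 °C, then 2 h at 4 °C. Mucoid appearance scored by eye from 0 (none) to 4 (normal hypermucoid).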

[4] = test system: K. pneumoniae NB29017 co-cultured with T. pyriformis; experiment: T. pyriformis/K. pneumoniae; format: cell-based, Klebsiella pneumoniae
[5] = test system: K. pneumoniae NB29017; experiment: Electron microscopy of cell surface material; format: cell-based, Klebsiella pneumoniae; settings: grown in SM medium with 32 μg/mL compound
Method in brief: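 K. pneumoniae NB29017 grown overnight with shaking at 37 °C in 10 mL SM medium, with or without test compound at 32 μg/mL. Diluted 1:50 into the same medium and grown to OD600 of about 2. Cells pelleted at 3000g and washed in Na-cacodylate pH 7.2. Fixed 2 h at 4 °C (2.5% glutaraldehyde, 1% tannic acid, 0.1 M Na-cacodylate, pH 7.2). Pelleted, taken up in cacodylate buffer and examined by electron microscopy.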

[6] = Compound stability, LC-MS of freshly dissolved powder; format: physicochemical; settings: impure by LC–MS from freshly dissolved powder
[7] = Cytotoxicity in K562 cells; format: cell-based; settings: human
[8] = Red blood cell hemolysis; format: cell-based, sheep; settings: sheep, erythrocytes from defibrinated sheep blood, pH 7.5
[9] = test system: Staphylococcus aureus; experiment: Antibacterial MIC, Gram-positive control; format: cell-based; settings: read-out: MIC Sa
[10] = test system: erythrocytes from defibrinated sheep blood; experiment: Red blood cell hemolysis; format: cell-based; settings: Table 1; concentration causing 50% hemolysis
[11] = target: T1, P. aeruginosa LpxC (Pseudomonas aeruginosa, UniProt P47205); experiment: Inhibition of purified LpxC enzyme; format: biochemical
T1 sequence (P47205 1-303): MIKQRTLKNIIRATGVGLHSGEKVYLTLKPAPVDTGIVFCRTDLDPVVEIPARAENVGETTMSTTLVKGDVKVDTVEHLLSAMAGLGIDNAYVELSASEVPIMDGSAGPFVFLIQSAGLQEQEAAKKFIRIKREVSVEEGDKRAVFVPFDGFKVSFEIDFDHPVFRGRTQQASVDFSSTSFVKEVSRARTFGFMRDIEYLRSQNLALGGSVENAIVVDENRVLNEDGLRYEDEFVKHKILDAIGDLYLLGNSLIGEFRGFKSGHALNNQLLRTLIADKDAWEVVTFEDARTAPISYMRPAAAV

[12] = test system: K. pneumoniae NB29017; experiment: Agar MIC; format: cell-based; settings: Klebsiella pneumoniae, NB29017, read-out: agar MIC
[13] = test system: K. pneumoniae (Kp); experiment: Antibacterial MIC, broth; format: cell-based; settings: Klebsiella pneumoniae, read-out: MIC, broth-based
[14] = test system: K. pneumoniae NB29017; experiment: Kp-only counterscreen for direct antibacterial activity; format: cell-based; settings: Klebsiella pneumoniae, NB29017, read-out: IC50 for Kp only, hit from the HTS
[15] = read-out: Tp/Kp IC50, Table 2; expressed as μg/mL for comparison to agar values
[16] = read-out: IC50 Tp/Kp, Table 1; freshly dissolved powder, top concentration 20 μM

Structure (SMILES): C=CCSc1nnc(C)c(O)n1 [D1, C=CCSc1nnc(C)c(O)n1, reference compound]
- efficacy in an animal model of infection [1]: efficacy
- activity in the Tp/Kp wbbM assay [2]: largely retained
- qualitative score on solid medium ([3]; 2 μg/mL compound in agar): 4
- qualitative score on solid medium ([3]; 4 μg/mL compound in agar): 3
- qualitative score on solid medium ([3]; 8 μg/mL compound in agar): slight
- qualitative score on solid medium ([3]; 16 μg/mL compound in agar): 1
- IC50 ([4]; read-out: Tp/Kp IC50, D1 control on the same plate, Tp set at 25000): 2320 nM
- IC50 ([4]; read-out: Tp/Kp IC50, D1 control on the same plate; Tp set at 25000): 2730 nM
- IC50 [4, 15]: 0.54 µg/mL
- IC50 ([4]; read-out: median IC50 for D1 across 28 hit confirmation runs, standard deviation of 0.3): 2000 nM
- surface polysaccharide material by electron microscopy [5]: largely devoid of this

Structure (SMILES): CCOC(=O)/C(=N\NC(N)=S)c1cccs1 [compound 25, CCOC(=O)/C(=N\NC(N)=S)/C1=CC=CS1]
- stability [6]: unstable

Structure (SMILES): COc1ccc(-c2csc(NC(=O)c3ccc(C(=O)Nc4nc(-c5ccc(OC)c(OC)c5)cs4)s3)n2)cc1OC [compound 62, COc1ccc(cc1OC)C5=CSC(NC(=O)C2=CC=C(S2)C(=O)NC3=NC(=CS3)c4cc(OC)c(cc4)OC)=N5]
- IC50 [7]: > 210000 nM
- activity in the Tp/Kp wbbM assay [2]: retained potency
- hemolysis at 1 h [8]: 11.7%
- MIC [9]: > 32 µg/mL
- qualitative score on solid medium ([3]; 1 μg/mL compound in agar): 2
- qualitative score on solid medium ([3]; 2 μg/mL compound in agar): 0
- qualitative score on solid medium ([3]; 4 μg/mL compound in agar): 0
- qualitative score on solid medium ([3]; 8 μg/mL compound in agar): 0
- qualitative score on solid medium ([3]; 16 μg/mL compound in agar): 0
- IC50 [4, 16]: 1 nM
- IC50 [4, 15]: 0.001 µg/mL
- IC50 ([4]; read-out: Tp/Kp IC50, archived powder, side by side on the same assay plate, Tp set at 25000): 1.7 nM
- IC50 ([4]; read-out: Tp/Kp IC50, resynthesis batch, side by side on the same assay plate, Tp set at 25000): 0.67 nM
- surface polysaccharide material by electron microscopy [5]: devoid of any surface material

Structure (SMILES): COc1ccc2nc(NC(=O)c3cc(=O)c4ccccc4o3)sc2c1 [compound 63, COc4ccc3N=C(NC(=O)C2=CC(=O)c1ccccc1O2)Sc3c4]
- IC50 [7]: 34400 nM
- RBC hemolysis (HC50) [10]: 64 µM
- hemolysis at 1 h [8]: 8.3%
- MIC [9]: > 128 µg/mL
- qualitative score on solid medium ([3]; 1 μg/mL compound in agar): 1
- qualitative score on solid medium ([3]; 2 μg/mL compound in agar): 0
- qualitative score on solid medium ([3]; 4 μg/mL compound in agar): 0
- qualitative score on solid medium ([3]; 8 μg/mL compound in agar): 0
- qualitative score on solid medium ([3]; 16 μg/mL compound in agar): 0
- IC50 [4, 16]: 110 nM
- IC50 [4, 15]: 0.04 µg/mL

Structure (SMILES): CC(C)(N)C(NC(=O)c1ccc(OCC#CC2CC2)cc1)C(=O)NO (stereo not drawn) [compound 180, CC(C)(N)C(NC(=O)c1ccc(cc1)OCC#CC2CC2)C(=O)NO]
- IC50 [7]: 69400 nM
- MIC [9]: > 128 µg/mL
- IC50 [4, 16]: 1140 nM
- IC50 [11]: 40 nM

Structure (SMILES): O=CN(O)CCCP(=O)(O)O [fosmidomycin]
- MIC [12]: 0.5 µg/mL (≈ 2.73 µM)
- MIC [13]: > 128 µg/mL
- IC50 [14]: > 20000 nM
- IC50 ([4]; read-out: IC50 for Tp/Kp, hit from the HTS): < 78.1 nM
